Test results taken from ChEMBL document CHEMBL4402593, “Fragment-Based Design of Mycobacterium tuberculosis InhA Inhibitors” (J Med Chem, 2020).
Active and inactive are the calls of the source. The calls are words filed in the database; no cut-off is given here.

Key:
[1] = molecular target: T1, Enoyl-[acyl-carrier-protein] reductase [NADH] (Mycobacterium tuberculosis, UniProt P9WGR1); experiment: (§1) Inhibition of hexahistidine-SUMO tagged Mycobacterium tuberculosis InhA expressed in Escherichia coli BL21(DE3) at preincubated for 10 mins with NADH before addition of 2-trans-octanoyl-CoA as substrate and measured after 20 mins by NADH oxidation detection based colorimetric assay
T1 sequence (P9WGR1 whole entry): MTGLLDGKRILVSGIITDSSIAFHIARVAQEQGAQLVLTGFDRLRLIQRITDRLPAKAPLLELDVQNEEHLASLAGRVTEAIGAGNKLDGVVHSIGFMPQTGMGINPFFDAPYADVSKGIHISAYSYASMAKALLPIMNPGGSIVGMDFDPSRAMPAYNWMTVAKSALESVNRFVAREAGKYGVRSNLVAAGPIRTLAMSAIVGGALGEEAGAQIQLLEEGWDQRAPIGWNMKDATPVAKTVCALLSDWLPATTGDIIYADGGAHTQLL

[2] = molecular target: T2, Enoyl-[acyl-carrier-protein] reductase [NADH] (Mycobacterium tuberculosis) (UniProt P9WGR1); experiment: Inhibition of InhA in Mycobacterium tuberculosis H37Ra assessed as reduction in mycolic acids synthesis by measuring FAME level at 200 uM incubated for 48 hrs using [14C]acetate by TLC based metabolic labeling assay relative to control
T2 sequence (whole entry): T1 sequence (P9WGR1 whole entry)
Outline: (§2)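 H37Ra in 7H9/ADC/Tween 80 at OD600 0.290 received compound at 200 μM final (1% DMSO), with isoniazid 40 μM as control. After 24 h, 14C acetate (0.5 μCi/mL) was added for a further 24 h. FAMEs and MAMEs were prepared from whole cells, loaded normalised to OD600, separated by TLC, and detected by autoradiography.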

[3] = molecular target: T2, Enoyl-[acyl-carrier-protein] reductase [NADH] (Mycobacterium tuberculosis); experiment: Inhibition of InhA in Mycobacterium tuberculosis H37Ra assessed as reduction in mycolic acids synthesis by measuring MAME level at 200 uM incubated for 48 hrs using [14C]acetate by TLC based metabolic labeling assay relative to control; outline: as §2
[4] = molecular target: T2, Enoyl-[acyl-carrier-protein] reductase [NADH] (Mycobacterium tuberculosis); experiment: Inhibition of InhA in Mycobacterium tuberculosis H37Ra assessed as accumulation of trehalose monomycolates at 200 uM incubated for 48 hrs using [14C]acetate by TLC based metabolic labeling assay relative to control
Outline: (§3)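 H37Ra was grown statically at 37 °C in 7H9/ADC/0.05% Tween 80 to OD600 0.290. Compound was added at 200 μM final (1% DMSO), with isoniazid 40 μM as control inhibitor. After 24 h shaking, 14C acetate (0.5 μCi/mL) was added for another 24 h. Total lipids were extracted with chloroform/methanol and washed biphasically. TLC in chloroform/methanol/water 20:4:0.5, then autoradiography.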

[5] = molecular target: T2, Enoyl-[acyl-carrier-protein] reductase [NADH] (Mycobacterium tuberculosis); experiment: Inhibition of InhA in Mycobacterium tuberculosis H37Ra assessed as decrease in trehalose dimycolates level at 200 uM incubated for 48 hrs using [14C]acetate by TLC based metabolic labeling assay relative to control; outline: as §3
[6] = molecular target: T2, Enoyl-[acyl-carrier-protein] reductase [NADH] (Mycobacterium tuberculosis); experiment: Binding affinity to hexahistidine-SUMO tagged Mycobacterium tuberculosis InhA expressed in Escherichia coli BL21(DE3) at 1 mM in presence of 0.5 mM NAD+ by NMR spectroscopy
Outline: (§4)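 Ligand-observed NMR binding (CPMG T2 relaxation, WaterLOGSY, STD): 20 μM InhA (His6-SUMO tag removed by Ulp1, then gel-filtered) with 0.5 mM NAD+ and fragment at 1 mM. All three techniques were run on each fragment to validate thermal-shift hits.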

[7] = molecular target: T2, Enoyl-[acyl-carrier-protein] reductase [NADH] (Mycobacterium tuberculosis); experiment: Binding affinity to hexahistidine-SUMO tagged Mycobacterium tuberculosis InhA expressed in Escherichia coli BL21(DE3) at 1 mM in presence of 0.5 mM NAD+ by CPMG NMR analysis; outline: as §4
[8] = molecular target: T2, Enoyl-[acyl-carrier-protein] reductase [NADH] (Mycobacterium tuberculosis); experiment: Binding affinity to hexahistidine-SUMO tagged Mycobacterium tuberculosis InhA expressed in Escherichia coli BL21(DE3) at 1 mM in presence of 0.5 mM NAD+ by WaterLOGSY NMR analysis; outline: as §4
[9] = molecular target: T2, Enoyl-[acyl-carrier-protein] reductase [NADH] (Mycobacterium tuberculosis); experiment: as §1, with “BL21(DE3) at 2 mM preincubated for” for “BL21(DE3) at preincubated for”, “colorimetric assay relative to control” for “colorimetric assay”
Outline: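 InhA 100 nM in PIPES pH 7.5/NaCl/EDTA was preincubated 10 min with 0.25 mM NADH and fragment (1% DMSO). Reaction started with 1.5 mM 2-trans-octanoyl-CoA. A340 decrease was followed for 20 min.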

[10] = molecular target: T2, Enoyl-[acyl-carrier-protein] reductase [NADH] (Mycobacterium tuberculosis); experiment: as §1, with “BL21(DE3) at 0.1 mM preincubated for” for “BL21(DE3) at preincubated for”, “colorimetric assay relative to control” for “colorimetric assay”
Outline: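 Percent inhibition at 100 μM: tag-cleaved InhA (100 nM) in 30 mM PIPES pH 7.5, 50 mM NaCl, 0.1 mM EDTA was preincubated 10 min at room temperature with 0.25 mM NADH and compound (1% DMSO). Reaction started with 1.5 mM 2-trans-octanoyl-CoA final. NADH oxidation was read at 340 nm for 20 min.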

In the case of `NCc1cccc(NS(=O)(=O)c2cc3ccccc3o2)c1`, the IC50 [1] is reported as 22 µM, the inhibition [2] is reported as “inactive” and the inhibition [3] is reported as “inactive”. For the same compound, the inhibition [4] was “inactive” and the inhibition [5] was “inactive”.
In the case of `O=C(O)c1cc2ccccc2cc1O`, the Activity [6] is reported as “Active”, the Activity [7] is reported as “Active” and the Activity [8] is reported as “Active”. For the same compound, the inhibition [9] was “inactive”.
For `O=C(O)c1ccccc1C(=O)c1ccc(Cl)c([N+](=O)[O-])c1`, the Activity [6] was “Active”, the Activity [7] was “Active” and the Activity [8] was “Active”. The inhibition [9] was “inactive”.
`NCc1ccc(NS(=O)(=O)/C=C/c2cccc(C(F)(F)F)c2)cc1` was tested, and the inhibition [2] was “inactive”, the inhibition [3] was “inactive” and the inhibition [4] was “inactive”. For the same compound, the inhibition [5] was “inactive”.
For `NCc1cccc(NS(=O)(=O)/C=C/c2cccc(C(F)(F)F)c2)c1`, the inhibition [2] was “Active”, the inhibition [3] was “Active” and the inhibition [4] was “Active”. The inhibition [5] was “Active”.
Compound `NC(=O)c1cccc(NS(=O)(=O)/C=C/c2cccc(C(F)(F)F)c2)c1` has an inhibition [10] of 0%.
In the case of `NCc1cccc(NS(=O)(=O)c2cc3ccccc3s2)c1`, the inhibition [2] is reported as “inactive”, the inhibition [3] is reported as “inactive” and the inhibition [4] is reported as “inactive”. For the same compound, the inhibition [5] was “inactive”.
In the case of `O=C(O)/C=C/c1cccc(C(F)(F)F)c1`, the Activity [6] is reported as “Active”, the Activity [7] is reported as “Active” and the Activity [8] is reported as “Active”.
With `NNC(=O)c1ccncc1` the inhibition [2] was 100% and the inhibition [3] was 100%.
For `O=C(O)c1ccccc1-n1cccn1`, the Activity [6] was “Active”, the Activity [7] was “Active” and the Activity [8] was “Active”. The inhibition [9] was “inactive”.
With `Cc1c(S(=O)(=O)Nc2cccc(CN)c2)sc2ccc(Cl)cc12` the inhibition [2] was “inactive”, the inhibition [3] was “inactive” and the inhibition [4] was “inactive”. For the same compound, the inhibition [5] was “inactive”.
`Cc1c(S(=O)(=O)Nc2cccc(CN)c2)sc2ccc(F)cc12` was tested, and the inhibition [2] was “inactive”, the inhibition [3] was “inactive” and the inhibition [4] was “inactive”. For the same compound, the inhibition [5] was “inactive”.
For `O=C(O)CCc1cccc(Cl)c1`, the Activity [6] was “Active”, the Activity [7] was “Active” and the Activity [8] was “Active”. For the same compound, the inhibition [9] was “inactive”.
